The source made the active and inactive calls. The rule behind the calls is not given here.
Assays:
[1] = target: T1, Protein deacetylase HDAC6 (Homo sapiens, UniProt Q9UBN7); experiment: Inhibition of full length recombinant human N-terminal GST-tagged HDAC6 expressed in baculovirus infected sf9 cells preincubated for 5 mins followed by biotinylated H3K9-Ac substrate addition and measured after 60 mins by HTRF assay
T1 sequence (Q9UBN7 whole entry): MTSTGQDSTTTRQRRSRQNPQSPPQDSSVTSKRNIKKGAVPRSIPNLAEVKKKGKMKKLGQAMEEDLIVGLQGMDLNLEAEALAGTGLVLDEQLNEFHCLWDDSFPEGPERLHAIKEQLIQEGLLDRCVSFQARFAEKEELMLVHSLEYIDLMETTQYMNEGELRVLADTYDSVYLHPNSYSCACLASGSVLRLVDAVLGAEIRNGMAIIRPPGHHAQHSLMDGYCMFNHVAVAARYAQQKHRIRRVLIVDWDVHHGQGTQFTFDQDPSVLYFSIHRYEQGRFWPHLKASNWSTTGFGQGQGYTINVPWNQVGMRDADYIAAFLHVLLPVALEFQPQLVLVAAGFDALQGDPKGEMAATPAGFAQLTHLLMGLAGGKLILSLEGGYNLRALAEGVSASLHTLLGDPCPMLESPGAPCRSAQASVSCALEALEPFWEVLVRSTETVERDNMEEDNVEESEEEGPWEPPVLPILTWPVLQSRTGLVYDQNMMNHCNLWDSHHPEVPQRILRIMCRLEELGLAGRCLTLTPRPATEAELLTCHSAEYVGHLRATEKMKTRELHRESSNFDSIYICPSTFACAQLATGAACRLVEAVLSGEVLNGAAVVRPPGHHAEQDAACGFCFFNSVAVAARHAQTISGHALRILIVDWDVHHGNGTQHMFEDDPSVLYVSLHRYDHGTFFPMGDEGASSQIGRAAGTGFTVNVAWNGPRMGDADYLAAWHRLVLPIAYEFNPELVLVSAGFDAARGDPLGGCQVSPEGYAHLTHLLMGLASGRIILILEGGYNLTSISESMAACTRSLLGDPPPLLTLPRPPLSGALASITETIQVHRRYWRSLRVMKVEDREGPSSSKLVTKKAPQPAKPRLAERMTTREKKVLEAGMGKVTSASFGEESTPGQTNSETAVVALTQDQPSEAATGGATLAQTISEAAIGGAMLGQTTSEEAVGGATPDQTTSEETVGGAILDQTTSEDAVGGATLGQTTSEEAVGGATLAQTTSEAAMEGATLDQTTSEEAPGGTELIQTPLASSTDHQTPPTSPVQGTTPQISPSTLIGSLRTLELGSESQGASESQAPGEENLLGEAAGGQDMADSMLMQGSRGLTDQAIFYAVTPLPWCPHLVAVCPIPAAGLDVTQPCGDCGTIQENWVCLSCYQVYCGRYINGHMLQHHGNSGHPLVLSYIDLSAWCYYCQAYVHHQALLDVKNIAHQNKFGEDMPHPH

[2] = target: T2, Histone deacetylase 1 (Homo sapiens, UniProt Q13547); experiment: Inhibition of full length recombinant human C-terminal FLAG-tagged HDAC1 expressed in sf9 cells preincubated for 5 mins followed by biotinylated H3K9-Ac substrate addition and measured after 60 mins by HTRF assay
T2 sequence (Q13547 whole entry): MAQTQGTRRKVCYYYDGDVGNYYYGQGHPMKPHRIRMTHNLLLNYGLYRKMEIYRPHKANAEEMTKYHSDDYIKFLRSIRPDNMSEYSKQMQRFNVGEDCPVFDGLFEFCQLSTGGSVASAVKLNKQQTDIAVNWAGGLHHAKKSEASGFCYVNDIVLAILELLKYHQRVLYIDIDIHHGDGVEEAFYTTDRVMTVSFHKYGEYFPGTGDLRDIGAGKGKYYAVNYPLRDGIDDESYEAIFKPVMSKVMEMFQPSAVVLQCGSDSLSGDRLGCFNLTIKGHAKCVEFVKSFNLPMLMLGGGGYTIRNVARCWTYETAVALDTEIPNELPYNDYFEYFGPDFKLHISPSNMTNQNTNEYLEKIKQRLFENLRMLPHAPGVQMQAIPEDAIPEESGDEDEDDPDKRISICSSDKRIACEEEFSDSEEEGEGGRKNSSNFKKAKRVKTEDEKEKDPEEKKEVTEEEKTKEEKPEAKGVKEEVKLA

[3] = species: Homo sapiens; experiment: Selectivity index, ratio of IC50 for full length recombinant human C-terminal FLAG-tagged HDAC1 expressed in sf9 cells to IC50 for full length recombinant human N-terminal GST-tagged HDAC6 expressed in baculovirus infected sf9 cells
[4] = test system: U-266; experiment: cells; assay type: functional, cell-based; conditions: Homo sapiens, U-266, 72 h
[5] = target: T2, Histone deacetylase 1; experiment: Inhibition of HDAC1 in human RPMI8226 cells assessed as increase in acetylated-H3 level at 10 uM after 24 hrs by Western blot analysis; assay type: cell-based
How it was run: (§1)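 RPMI-8226 cells exposed to compound at 10 μM for 24 h. Acetylated histone H3 and acetylated tubulin were then detected by immunoblot with specific antibodies.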

[6] = target: Apoptosis regulator Bcl-2 (Homo sapiens, UniProt P10415); experiment: Inhibition of FAM-Bid peptide binding to Bcl2 (unknown origin) by fluorescence polarization assay
Chain of Apoptosis regulator Bcl-2 (P10415 whole entry): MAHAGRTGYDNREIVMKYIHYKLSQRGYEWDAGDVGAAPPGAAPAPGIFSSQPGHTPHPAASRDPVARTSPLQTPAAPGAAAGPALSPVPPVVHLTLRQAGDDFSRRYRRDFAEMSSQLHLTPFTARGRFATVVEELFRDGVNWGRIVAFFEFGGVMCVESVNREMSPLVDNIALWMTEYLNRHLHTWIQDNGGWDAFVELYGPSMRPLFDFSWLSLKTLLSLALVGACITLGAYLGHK

[7] = test system: RPMI-8226; experiment: cells; assay type: functional, cell-based; conditions: Homo sapiens, RPMI-8226, 72 h
[8] = target: T3, Protein deacetylase HDAC6 (Homo sapiens) (UniProt Q9UBN7); experiment: Inhibition of HDAC6 in human RPMI8226 cells assessed as increase in acetylated-tubulin level at 10 uM after 24 hrs by Western blot analysis; assay type: cell-based; how it was run: as §1
T3 sequence (whole entry): T1 sequence (Q9UBN7 whole entry)

IC50 [1] [nM]	IC50 [2] [nM]	IC50 [4] [µM]	inhibition [5]	IC50 [6] [nM]	IC50 [7] [nM]	inhibition [8]	SMILES	Ratio IC50 [3]
> 1000	> 1000	–	–	–	–	–	CC1(C)CCC(CN2CCN(c3ccc(C(=O)NS(=O)(=O)c4ccc(NCC(=O)NO)c([N+](=O)[O-])c4)c(Oc4cnc5[nH]ccc5c4)c3)CC2)=C(c2ccc(Cl)cc2)C1	–
19	281	8.7	Active	250	200	Active	CC1(C)CCC(CN2CCN(c3ccc(C(=O)NS(=O)(=O)c4ccc(NCCCCCCCC(=O)NO)c([N+](=O)[O-])c4)c(Oc4cnc5[nH]ccc5c4)c3)CC2)=C(c2ccc(Cl)cc2)C1	> 10
> 1000	> 1000	–	–	–	–	–	CC1(C)CCC(CN2CCN(c3ccc(C(=O)NS(=O)(=O)c4ccc(NCCCC(=O)NO)c([N+](=O)[O-])c4)c(Oc4cnc5[nH]ccc5c4)c3)CC2)=C(c2ccc(Cl)cc2)C1	–
> 1000	> 1000	–	–	–	–	–	CC1(C)CCC(CN2CCN(c3ccc(C(=O)NS(=O)(=O)c4ccc(NCCC(=O)NO)c([N+](=O)[O-])c4)c(Oc4cnc5[nH]ccc5c4)c3)CC2)=C(c2ccc(Cl)cc2)C1	–
28	665	9.8	–	240	300	Active	CC1(C)CCC(CN2CCN(c3ccc(C(=O)NS(=O)(=O)c4ccc(NCCCCCCC(=O)NO)c([N+](=O)[O-])c4)c(Oc4cnc5[nH]ccc5c4)c3)CC2)=C(c2ccc(Cl)cc2)C1	> 10
> 1000	> 1000	–	–	–	–	–	CC1(C)CCC(CN2CCN(c3ccc(C(=O)NS(=O)(=O)c4ccc(NCCCCC(=O)NO)c([N+](=O)[O-])c4)c(Oc4cnc5[nH]ccc5c4)c3)CC2)=C(c2ccc(Cl)cc2)C1	–
28	847	27.1	–	230	300	Active	CC1(C)CCC(CN2CCN(c3ccc(C(=O)NS(=O)(=O)c4ccc(NCCCCCC(=O)NO)c([N+](=O)[O-])c4)c(Oc4cnc5[nH]ccc5c4)c3)CC2)=C(c2ccc(Cl)cc2)C1	> 10
–	–	21.2	–	–	11000	–	O=C(CCCCCCNC(=O)c1cnc(N(c2ccccc2)c2ccccc2)nc1)NO [RICOLINOSTAT]	–
–	–	94	–	–	2700	–	CC1(C)CCC(CN2CCN(c3ccc(C(=O)NS(=O)(=O)c4ccc(NCC5CCOCC5)c([N+](=O)[O-])c4)c(Oc4cnc5[nH]ccc5c4)c3)CC2)=C(c2ccc(Cl)cc2)C1 [VENETOCLAX]	–

From ChEMBL document CHEMBL4330103, “Design, synthesis, and bioactivity evaluation of novel Bcl-2/HDAC dual-target inhibitors for the treatment of multiple myeloma” (Bioorg Med Chem Lett, 2019)
